A short description of this series: Toxicity liver stage against HepG2, at 10uM. The format is cell-based. The following applies: human, HepG2-A16-CD81EGFP cells; read-out: INHIBITION
Further details: test concentration 10 uM, cell line HepG2-A16-CD81EGFP. The essentials:
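Uninfected HepG2-A16-CD81EGFP cells, 3 × 10^3 per well, 1536-well, plated on prespotted compound at 10 μM final, parasite-free screening media added to match infected plates; puromycin 10 μM positive, DMSO 0.5% negative; run in parallel with 48 h PbLuc assay at 37 °C, 5% CO2; viability by CellTiter-Glo luminescence, normalized to controls.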
Consider `CCN(CC)S(=O)(=O)c1ccc2c(c1)N(Cc1ccccn1)C(=O)CS2`, for which the cytotoxicity at 10 µM was found to be 3.51%.

For `COCCN1CC(O)CN(C(=O)c2cccc(C(F)(F)F)c2)CC1=O` (centres undefined), the cytotoxicity at 10 µM was -3.84%.

Regarding `COC1CN(C(=O)Nc2ccccc2)CCC(=O)N(C)c2ccccc21` (centres undefined), the cytotoxicity at 10 µM is -9.69%.

With `CC(=O)N[C@H]1CCO[C@@H](c2cccc(NC(=O)Cc3ccccc3)c2)C1`, the cytotoxicity at 10 µM is 8.3%.

With `O=S(=O)(c1cn[nH]c1)N1CCCC(O)(CN2CCOCC2)CC1` (centres undefined), the cytotoxicity at 10 µM came out at 6.61%.

Consider `Cc1ccc(S(=O)(=O)NC(=O)CCC(F)(F)F)cc1N(C)C`, for which the cytotoxicity at 10 µM is -3.79%.

Regarding `CCCS(=O)(=O)NC(=O)c1cc(C)n(-c2ccccc2)n1`, the cytotoxicity at 10 µM is -7.21%.

Regarding `Cc1nnc(NCc2ccc(Cl)cc2)o1`, the cytotoxicity at 10 µM was 3.79%.

Turning to `CCC(NC(=O)Cn1ccc(=O)n(C)c1=O)c1ccccc1OC` (centres undefined), the cytotoxicity at 10 µM was 7.23%.

For `COCC(C)NC(=O)CCSc1ccc(F)cc1` (centres undefined), the cytotoxicity at 10 µM was 1.28%.

Turning to `N#Cc1cccc(Cl)c1NC1CCN(CC(N)=O)CC1`, the cytotoxicity at 10 µM is -5.87%.

Consider `Cc1cc(C)n(C2CCCN(C(=O)c3ccc(N(C)C)nn3)C2)n1` (centres undefined), for which the cytotoxicity at 10 µM is -9.31%.

Turning to `NCc1ccc(Oc2cccc(Cl)c2Cl)cc1`, the cytotoxicity at 10 µM came to 7.25%.

For `CC(=O)N1CCCN(C(=O)Cc2c(C)nc(C)[nH]c2=O)CC1`, the cytotoxicity at 10 µM is -8.28%.

As to `COc1ccc(Br)cc1CC(=O)N1CCCC1`, the cytotoxicity at 10 µM was -2.69%.

For `CC(C)(NCC(=O)N1CCCC(C(N)=O)C1)c1ccc(Cl)cc1` (centres undefined), the cytotoxicity at 10 µM was 3.36%.

Turning to `Cn1nccc1-c1cnc2n1CCNC21CCN(C(=O)C2(C)CC2)CC1`, the cytotoxicity at 10 µM was -111%.

With `COc1ccc(CN2CCn3c(CNS(C)(=O)=O)nnc3C2)cc1`, the cytotoxicity at 10 µM is 4.19%.

Regarding `CCCc1cnc(C)nc1N1CCC2(CCCO2)CC1`, the cytotoxicity at 10 µM was -13.4%.

On to `O=C(Cc1ccccc1C(F)(F)F)N1CCC2(CC1)OCCCC2O` (centres undefined), for which the cytotoxicity at 10 µM is -2.62%.

As for `COC(=O)c1cccc(S(=O)(=O)NCc2cccnc2N(C)C)c1`, the cytotoxicity at 10 µM amounted to 5.68%.

As to `Cc1cnn(CC2CCCCN2CCCS(=O)(=O)N(C)C)c1` (centres undefined), the cytotoxicity at 10 µM is -5.1%.

As to `Cc1cnc(CN(C)C2CCN(Cc3nc4ccccc4o3)C2)o1` (centres undefined), the cytotoxicity at 10 µM was -19.4%.

Take `Cc1cnn(CC2CN(CC(=O)N(C)Cc3ccccc3)CCO2)c1` (centres undefined): the cytotoxicity at 10 µM was -4.35%.

As to `Cc1cnc(CN(C)C2CCN(Cc3nccn3C)C2)o1` (centres undefined), the cytotoxicity at 10 µM is -7.03%.

`Cc1nc(C(=O)N2CCCC2c2cnn(C)c2)ccc1C#N` (centres undefined): the cytotoxicity at 10 µM is -13.4%.

Turning to `Cc1ccc(-c2nc(CN(Cc3cccs3)CC3CCCO3)no2)cc1` (centres undefined), the cytotoxicity at 10 µM came to 0.561%.

With `CCC(O)CN1CCN(C(=O)c2ccn(C)c(=O)c2)CC1` (centres undefined), the cytotoxicity at 10 µM is -10%.

In the case of `CC(=O)Nc1nc(C(=O)NCc2ccc(N3CCCC3)nc2)cs1`, the cytotoxicity at 10 µM was -2.6%.

Take `O=C(c1cccn1Cc1cccs1)N1CCN(C2CC2)CC1`: the cytotoxicity at 10 µM was -10.4%.

Take `CC(C(=O)N1CCCN(Cc2ccc(C#N)cc2)CC1)n1ccnc1` (centres undefined): the cytotoxicity at 10 µM is -10.9%.

For `c1coc(-c2nnc(CN3CCOC(Cn4cccn4)C3)o2)c1` (centres undefined), the cytotoxicity at 10 µM was -11%.

As to `CN1CCOC(CNCc2cccc(OCc3ccccn3)c2)C1` (centres undefined), the cytotoxicity at 10 µM is -16.5%.

For `O=C(NCCN1CCCCCC1=O)c1n[nH]c(=O)c2ccccc12`, the cytotoxicity at 10 µM is -4.38%.

On to `O=C1OCCN1CCc1nc(-c2cc3c4c(c2)CC(=O)N4CCC3)cs1`, for which the cytotoxicity at 10 µM is -7.1%.

In the case of `CC1(C)CC(N(Cc2ccccc2)Cc2c[nH]cn2)CC(C)(C)N1`, the cytotoxicity at 10 µM came to 5.28%.

For the molecule `c1csc(CNCC2COCc3c(-c4ccoc4)nnn3C2)n1` (centres undefined), the cytotoxicity at 10 µM is -107%.

Consider `CN(C)C(=O)[C@@H]1C[C@@H]2CCN(Cc3ccc4c(c3)OCO4)C[C@@H]2O1`, for which the cytotoxicity at 10 µM worked out at 2.26%.

In the case of `Cc1nc(CO[C@H]2CN(C(=O)c3ccc[nH]3)[C@@H]3COC[C@H]23)cs1`, the cytotoxicity at 10 µM is -110%.

Values taken from ChEMBL document CHEMBL4513216, “Probing the Open Global Health Chemical Diversity Library for Multistage-Active Starting Points for Next-Generation Antimalarials” (ACS Infect Dis, 2020).
